The target in series [1] is Voltage-gated inwardly rectifying potassium channel KCNH2 (Homo sapiens, UniProt Q12809). Nature of the series: Inhibition of human ERG.
A short description of series [2]: Free plasma concentration in complete Freund's adjuvant-induced rat model at 1 mg/kg, po measured after 1 hr. Format: ADME, organism-based. Conditions: in vivo.
The next series deals with Cytochrome P450 2C9 (Homo sapiens, UniProt P11712). Nature of the series: Inhibition of CYP2C9 (unknown origin). Format: ADME.
Series [3] in a line: Volume of distribution in steady state in monkey at 0.5 mg/kg, iv. The format is ADME, organism-based, Macaca mulatta. Conditions: rhesus monkey, in vivo, read-out: Vdss.
A short description of series [4]: Tmax in rat at 3 mg/kg, po. The note with it: in vivo. The format is ADME, organism-based.
Series [5] is described as follows: Cmax in monkey at 3 mg/kg, po. Format: ADME, organism-based, Macaca mulatta. Details: dose 3 mg/kg, route oral. The note with it: rhesus monkey, in vivo.
Series [6] can be described thus: Tmax in dog at 3 mg/kg, po. Format: ADME, organism-based, Canis lupus familiaris. Conditions: in vivo.
The target in series [7] is ATP-dependent translocase ABCB1 (Homo sapiens, UniProt P08183). Kind of series: Inhibition of P-glycoprotein (unknown origin) upto 100 uM.
A further series has as its target T1, Cytochrome P450 2A6 (Homo sapiens, UniProt P11509).
T1 sequence (P11509 whole entry): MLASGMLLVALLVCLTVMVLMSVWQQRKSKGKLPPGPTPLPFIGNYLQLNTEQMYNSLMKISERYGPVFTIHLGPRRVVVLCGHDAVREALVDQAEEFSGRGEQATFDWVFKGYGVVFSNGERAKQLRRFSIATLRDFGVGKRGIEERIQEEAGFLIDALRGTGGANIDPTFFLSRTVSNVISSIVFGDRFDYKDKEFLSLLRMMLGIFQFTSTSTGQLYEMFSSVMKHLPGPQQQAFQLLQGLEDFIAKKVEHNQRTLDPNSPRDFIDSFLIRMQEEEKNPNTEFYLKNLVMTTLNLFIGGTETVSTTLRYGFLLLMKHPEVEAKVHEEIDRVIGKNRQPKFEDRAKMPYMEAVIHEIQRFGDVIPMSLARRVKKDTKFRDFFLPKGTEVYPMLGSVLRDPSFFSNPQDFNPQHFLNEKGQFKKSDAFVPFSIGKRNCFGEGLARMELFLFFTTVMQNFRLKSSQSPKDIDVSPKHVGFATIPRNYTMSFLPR
Nature of the series: Inhibition of CYP2A6 (unknown origin). Format: ADME.

A short description of series [8]: Oral bioavailability in dog at 3 mg/kg. Format: ADME, organism-based, Canis lupus familiaris. The note with it: in vivo.
The nature of series [9]: Toxicity in rat assessed as sedation by measuring spontaneous locomotor activity at 100 to 300 mg/kg, po. The note with it: in vivo. Format: organism-based. The gist of the method: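 Male rats, spontaneous locomotor activity test; oral doses 60, 100 or 300 mg/kg given 30 min before the session; plasma sampled 60 min postdose at 60 mg/kg.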
Series [10] relates to Rattus norvegicus. Kind of series: Antiinflammatory activity in complete Freund's adjuvant-induced knee joint rat model of subchronic inflammation assessed as inhibition of CFA-induced hypersensitivity to pain at 1 mg/kg, BID. Format: functional, organism-based. A digest of the protocol: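 CFA-induced knee joint model of subchronic inflammation; oral 1 mg/kg BID over a 5-day dosing period; reversal of hypersensitivity compared against celecoxib.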

In series [11] the target is Sodium channel protein type 3 subunit alpha (Homo sapiens, UniProt Q9NY46). Kind of series: Inhibition of Nav1.3 (unknown origin) expressed in HEK293 cells assessed as 15% inhibition of sodium current incubated for 3 to 3.5 mins by electrophysiology assay. Format: cell-based. A digest of the protocol: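 HEK293 cells stably expressing NaV1.3, grown in DMEM-F12 with 10% FBS at 37 °C, dissociated at 50–70% confluency; IonWorksHT planar patch clamp at 21–23 °C, amphotericin perforated access; intracellular K-gluconate 100, KCl 40, MgCl2 3.2, EGTA 3, HEPES 5 mM, pH 7.3.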

Another series concerns the target T2, Cytochrome P450 1A2 (Homo sapiens, UniProt P05177).
T2 sequence (P05177 whole entry): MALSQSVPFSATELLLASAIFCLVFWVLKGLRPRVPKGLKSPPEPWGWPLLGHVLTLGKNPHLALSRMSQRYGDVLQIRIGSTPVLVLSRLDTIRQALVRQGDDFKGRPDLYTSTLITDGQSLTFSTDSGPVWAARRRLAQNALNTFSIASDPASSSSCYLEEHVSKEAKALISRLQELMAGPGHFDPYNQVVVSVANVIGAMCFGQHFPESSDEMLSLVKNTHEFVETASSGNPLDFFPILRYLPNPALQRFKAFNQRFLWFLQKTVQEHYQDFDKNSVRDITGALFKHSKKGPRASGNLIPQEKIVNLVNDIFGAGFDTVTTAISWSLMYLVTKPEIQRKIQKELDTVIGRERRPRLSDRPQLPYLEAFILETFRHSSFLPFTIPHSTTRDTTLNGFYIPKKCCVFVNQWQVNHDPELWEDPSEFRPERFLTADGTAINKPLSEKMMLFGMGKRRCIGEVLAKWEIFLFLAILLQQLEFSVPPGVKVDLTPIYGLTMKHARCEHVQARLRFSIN
Nature of the series: Inhibition of CYP1A2 (unknown origin). Format: ADME.

The test system of series [12] is Rattus norvegicus. Nature of the series: Antiinflammatory activity in complete Freund's adjuvant-induced rat model assessed as inhibition of CFA-induced hypersensitivity to pain administered orally at a single dose. Format: functional. The note with it: po.
The nature of series [13]: Volume of distribution in steady state in dog at 0.5 mg/kg, iv. The format is ADME, organism-based, Canis lupus familiaris. Conditions: in vivo, read-out: Vdss.
The target in series [14] is T3, Broad substrate specificity ATP-binding cassette transporter ABCG2 (Homo sapiens, UniProt Q9UNQ0).
T3 sequence (Q9UNQ0 whole entry): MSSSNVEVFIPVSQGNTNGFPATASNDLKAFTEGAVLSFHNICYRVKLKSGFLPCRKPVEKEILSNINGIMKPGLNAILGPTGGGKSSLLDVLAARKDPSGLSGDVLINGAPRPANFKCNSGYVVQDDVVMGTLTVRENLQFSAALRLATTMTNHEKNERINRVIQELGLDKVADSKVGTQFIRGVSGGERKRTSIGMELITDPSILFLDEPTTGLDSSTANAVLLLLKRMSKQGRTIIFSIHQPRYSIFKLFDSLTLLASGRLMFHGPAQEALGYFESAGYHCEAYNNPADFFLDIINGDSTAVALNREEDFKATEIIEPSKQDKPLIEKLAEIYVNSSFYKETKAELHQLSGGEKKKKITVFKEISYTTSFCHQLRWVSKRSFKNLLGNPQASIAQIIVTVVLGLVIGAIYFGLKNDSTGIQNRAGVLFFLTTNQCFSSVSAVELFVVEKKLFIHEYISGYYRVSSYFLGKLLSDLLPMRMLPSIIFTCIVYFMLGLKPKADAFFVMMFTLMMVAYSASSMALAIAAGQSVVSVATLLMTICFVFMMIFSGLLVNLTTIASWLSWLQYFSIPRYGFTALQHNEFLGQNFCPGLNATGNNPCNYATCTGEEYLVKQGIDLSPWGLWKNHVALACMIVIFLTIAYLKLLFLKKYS
Nature of the series: Inhibition of BCRP (unknown origin).

Calls of active or inactive are those of the source. The calls are words filed in the database; no cut-off is given here. Where only a bound is given, the exact number is not on record here.

Sequence of Cytochrome P450 2C9 (P11712 whole entry): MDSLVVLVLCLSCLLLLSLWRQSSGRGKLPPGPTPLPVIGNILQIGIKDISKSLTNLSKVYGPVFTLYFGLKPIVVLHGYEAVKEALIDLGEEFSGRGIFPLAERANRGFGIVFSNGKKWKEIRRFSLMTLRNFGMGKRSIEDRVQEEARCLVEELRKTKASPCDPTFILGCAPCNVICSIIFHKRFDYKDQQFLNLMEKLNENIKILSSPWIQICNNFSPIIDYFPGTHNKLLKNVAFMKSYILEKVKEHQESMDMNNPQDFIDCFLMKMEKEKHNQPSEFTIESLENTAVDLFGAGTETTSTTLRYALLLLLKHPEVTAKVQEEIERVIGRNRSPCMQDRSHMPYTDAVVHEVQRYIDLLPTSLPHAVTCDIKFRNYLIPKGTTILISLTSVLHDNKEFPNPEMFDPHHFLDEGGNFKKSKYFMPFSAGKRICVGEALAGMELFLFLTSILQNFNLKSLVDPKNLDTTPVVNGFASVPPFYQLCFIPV
Sequence of Voltage-gated inwardly rectifying potassium channel KCNH2 (Q12809 whole entry): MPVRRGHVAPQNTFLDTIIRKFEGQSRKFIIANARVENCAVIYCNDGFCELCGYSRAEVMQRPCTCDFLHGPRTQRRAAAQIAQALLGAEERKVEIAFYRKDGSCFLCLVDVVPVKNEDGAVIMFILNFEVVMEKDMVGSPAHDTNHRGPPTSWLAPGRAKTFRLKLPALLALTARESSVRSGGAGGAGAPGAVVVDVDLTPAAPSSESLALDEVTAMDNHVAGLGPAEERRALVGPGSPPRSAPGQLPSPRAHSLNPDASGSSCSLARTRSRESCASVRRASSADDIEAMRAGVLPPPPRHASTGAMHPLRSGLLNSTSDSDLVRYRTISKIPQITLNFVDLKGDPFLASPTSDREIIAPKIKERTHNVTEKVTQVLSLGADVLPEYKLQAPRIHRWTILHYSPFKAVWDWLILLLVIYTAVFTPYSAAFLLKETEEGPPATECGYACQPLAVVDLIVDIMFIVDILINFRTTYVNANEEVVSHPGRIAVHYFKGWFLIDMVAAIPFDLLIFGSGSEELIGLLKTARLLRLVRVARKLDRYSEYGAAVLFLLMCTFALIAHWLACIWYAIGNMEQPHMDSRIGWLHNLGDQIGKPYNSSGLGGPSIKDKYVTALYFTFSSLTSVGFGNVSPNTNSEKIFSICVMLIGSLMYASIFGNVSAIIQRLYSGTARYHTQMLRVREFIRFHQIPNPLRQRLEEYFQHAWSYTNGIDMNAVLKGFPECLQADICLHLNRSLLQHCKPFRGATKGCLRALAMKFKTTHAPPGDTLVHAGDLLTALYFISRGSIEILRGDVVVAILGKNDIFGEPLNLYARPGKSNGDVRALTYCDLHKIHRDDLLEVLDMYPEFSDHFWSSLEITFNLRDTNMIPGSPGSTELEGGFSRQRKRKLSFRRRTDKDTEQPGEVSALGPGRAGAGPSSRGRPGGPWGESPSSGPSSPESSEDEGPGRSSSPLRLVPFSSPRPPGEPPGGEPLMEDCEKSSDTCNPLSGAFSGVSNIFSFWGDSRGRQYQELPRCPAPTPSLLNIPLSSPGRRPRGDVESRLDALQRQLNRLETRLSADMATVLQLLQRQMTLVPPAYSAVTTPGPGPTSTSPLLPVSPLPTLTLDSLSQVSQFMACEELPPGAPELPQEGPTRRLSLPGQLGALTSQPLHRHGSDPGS
Sequence of Sodium channel protein type 3 subunit alpha (Q9NY46 whole entry, looked up): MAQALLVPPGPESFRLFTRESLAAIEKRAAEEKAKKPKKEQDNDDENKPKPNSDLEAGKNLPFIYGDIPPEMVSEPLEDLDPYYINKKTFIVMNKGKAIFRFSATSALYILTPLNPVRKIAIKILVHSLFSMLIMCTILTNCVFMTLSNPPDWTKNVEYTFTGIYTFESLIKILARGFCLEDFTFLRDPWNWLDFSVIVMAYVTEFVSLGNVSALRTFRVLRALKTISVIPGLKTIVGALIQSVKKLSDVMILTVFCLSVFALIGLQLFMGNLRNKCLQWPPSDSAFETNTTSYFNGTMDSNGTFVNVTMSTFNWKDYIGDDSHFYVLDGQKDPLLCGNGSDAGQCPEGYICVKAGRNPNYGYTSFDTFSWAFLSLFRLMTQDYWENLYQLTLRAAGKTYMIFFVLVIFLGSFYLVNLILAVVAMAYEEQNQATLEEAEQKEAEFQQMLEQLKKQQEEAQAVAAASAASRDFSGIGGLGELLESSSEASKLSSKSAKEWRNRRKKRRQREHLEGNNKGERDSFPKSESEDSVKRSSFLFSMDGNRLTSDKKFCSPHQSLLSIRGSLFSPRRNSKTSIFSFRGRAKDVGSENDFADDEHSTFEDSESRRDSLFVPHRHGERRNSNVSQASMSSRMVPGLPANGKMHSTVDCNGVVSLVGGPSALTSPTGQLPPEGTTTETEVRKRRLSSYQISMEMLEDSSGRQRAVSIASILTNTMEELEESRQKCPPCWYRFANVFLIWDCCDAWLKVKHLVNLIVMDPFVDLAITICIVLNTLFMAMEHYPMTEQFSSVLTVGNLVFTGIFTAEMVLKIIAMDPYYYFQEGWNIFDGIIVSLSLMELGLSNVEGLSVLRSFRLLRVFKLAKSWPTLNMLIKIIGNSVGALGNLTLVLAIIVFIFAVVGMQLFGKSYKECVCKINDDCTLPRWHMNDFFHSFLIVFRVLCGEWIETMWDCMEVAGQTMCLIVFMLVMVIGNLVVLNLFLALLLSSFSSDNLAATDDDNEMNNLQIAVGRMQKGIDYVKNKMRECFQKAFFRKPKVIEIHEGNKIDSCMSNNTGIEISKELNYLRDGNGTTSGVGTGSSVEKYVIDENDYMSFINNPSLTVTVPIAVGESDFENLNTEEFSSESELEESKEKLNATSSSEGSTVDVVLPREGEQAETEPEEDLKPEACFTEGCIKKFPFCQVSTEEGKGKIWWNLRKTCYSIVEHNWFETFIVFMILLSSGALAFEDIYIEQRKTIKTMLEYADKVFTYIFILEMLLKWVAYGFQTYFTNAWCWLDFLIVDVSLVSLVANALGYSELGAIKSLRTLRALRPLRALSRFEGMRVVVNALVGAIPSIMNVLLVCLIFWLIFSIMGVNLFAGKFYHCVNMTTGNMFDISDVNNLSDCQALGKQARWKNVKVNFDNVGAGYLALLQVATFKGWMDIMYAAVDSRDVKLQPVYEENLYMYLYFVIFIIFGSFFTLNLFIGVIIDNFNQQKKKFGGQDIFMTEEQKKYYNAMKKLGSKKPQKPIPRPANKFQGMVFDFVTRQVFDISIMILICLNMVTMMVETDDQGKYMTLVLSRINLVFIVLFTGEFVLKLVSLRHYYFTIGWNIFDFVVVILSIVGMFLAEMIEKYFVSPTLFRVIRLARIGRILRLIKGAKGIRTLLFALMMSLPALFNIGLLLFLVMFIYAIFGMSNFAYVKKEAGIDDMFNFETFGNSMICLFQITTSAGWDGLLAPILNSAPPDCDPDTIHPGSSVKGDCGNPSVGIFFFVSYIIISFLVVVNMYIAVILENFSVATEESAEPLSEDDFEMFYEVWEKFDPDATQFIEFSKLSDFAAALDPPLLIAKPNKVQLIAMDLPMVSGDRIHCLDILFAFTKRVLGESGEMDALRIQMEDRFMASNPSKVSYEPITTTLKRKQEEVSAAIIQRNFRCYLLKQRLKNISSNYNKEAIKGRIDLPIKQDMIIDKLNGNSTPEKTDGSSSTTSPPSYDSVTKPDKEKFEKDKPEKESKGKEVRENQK
Sequence of ATP-dependent translocase ABCB1 (P08183 whole entry): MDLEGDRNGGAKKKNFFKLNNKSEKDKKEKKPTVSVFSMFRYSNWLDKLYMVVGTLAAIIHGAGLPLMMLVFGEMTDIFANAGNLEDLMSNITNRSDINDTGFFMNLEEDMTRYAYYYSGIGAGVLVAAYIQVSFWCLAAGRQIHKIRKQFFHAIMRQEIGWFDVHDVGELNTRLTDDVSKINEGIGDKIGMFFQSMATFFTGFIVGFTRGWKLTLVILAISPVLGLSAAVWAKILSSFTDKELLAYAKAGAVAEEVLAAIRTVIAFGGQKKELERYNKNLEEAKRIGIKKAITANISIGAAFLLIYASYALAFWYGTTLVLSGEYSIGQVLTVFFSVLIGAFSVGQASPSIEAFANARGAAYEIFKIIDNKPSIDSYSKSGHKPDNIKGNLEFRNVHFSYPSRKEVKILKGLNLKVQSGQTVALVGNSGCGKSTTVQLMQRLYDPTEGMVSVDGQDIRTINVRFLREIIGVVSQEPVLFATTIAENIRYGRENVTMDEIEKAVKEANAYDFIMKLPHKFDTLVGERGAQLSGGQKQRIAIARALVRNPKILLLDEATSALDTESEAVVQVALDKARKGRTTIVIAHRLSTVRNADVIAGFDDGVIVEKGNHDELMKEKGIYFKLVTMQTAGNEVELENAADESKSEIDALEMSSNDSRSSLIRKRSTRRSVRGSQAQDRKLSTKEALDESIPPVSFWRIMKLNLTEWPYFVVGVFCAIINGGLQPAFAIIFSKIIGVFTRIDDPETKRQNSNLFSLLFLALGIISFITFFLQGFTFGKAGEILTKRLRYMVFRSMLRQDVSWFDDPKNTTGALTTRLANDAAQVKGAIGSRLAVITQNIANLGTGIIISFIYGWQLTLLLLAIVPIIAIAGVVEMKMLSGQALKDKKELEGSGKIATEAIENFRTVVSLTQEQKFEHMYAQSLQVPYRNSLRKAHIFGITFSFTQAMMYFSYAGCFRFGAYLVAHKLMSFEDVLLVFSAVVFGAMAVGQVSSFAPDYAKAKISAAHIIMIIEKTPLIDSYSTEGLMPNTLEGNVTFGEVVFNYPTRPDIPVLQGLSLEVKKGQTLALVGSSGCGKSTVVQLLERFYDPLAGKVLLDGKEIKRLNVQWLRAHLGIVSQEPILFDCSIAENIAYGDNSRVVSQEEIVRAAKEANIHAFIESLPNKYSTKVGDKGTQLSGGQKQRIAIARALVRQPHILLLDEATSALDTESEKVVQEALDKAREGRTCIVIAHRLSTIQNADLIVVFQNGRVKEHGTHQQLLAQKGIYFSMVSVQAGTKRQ

With `Cl.NC(=O)[C@@H]1CC[C@H](c2ccc(OCc3ccccc3F)cc2)N1` [RAXATRIGINE HYDROCHLORIDE], the IC50 in series [1] is 12.6 µM; on Cytochrome P450 2C9, above 100 µM; on Cytochrome P450 2A6, above 100 µM; against Cytochrome P450 1A2, 13 µM. For the same compound, the “Cp(f)” value in series [2] stood at 7.8 ng/mL. Besides, the Vd in [3] and in series [13] was 2 L/kg throughout. For the same compound, the figures for the time of peak concentration (Tmax) in [4] and in series [6] were 30 min and 45 min, respectively. Also, in [5], the maximum concentration (Cmax) was determined as 730 ng/mL. In addition, the “inhibition (INH)” value in series [7] and in [14] was “Not Active” throughout. The compound further registered a bioavailability in [8] of 57%. Also, the Activity entry in series [9] is “Toxic”. In addition, in the series on Rattus norvegicus [10], the outcome was Active. In addition, the log(activity) in series [11] is -5.5. Moreover, in the series with Rattus norvegicus [12], the ED50 turned out to be 0.91 mg/kg.

As a reminder, the IC50 is the concentration needed to halve the response being measured. The Tmax is the time from dosing to the highest level. A word on the Cmax: it is the peak of the concentration-time curve. As a reminder, the bioavailability is dose-corrected exposure relative to a reference, in per cent. For orientation: ED50 means the dose at which the effect has come halfway, by size or by number of responders.
